The text below walks through data of ChEMBL document CHEMBL2057080, “Synthesis, biological evaluation, and structure-activity relationships of a novel class of apurinic/apyrimidinic endonuclease 1 inhibitors” (J Med Chem, 2012).

pIC50: −log10 of the molar value.

The target of the first assay is T1, DNA repair nuclease/redox regulator APEX1 (Homo sapiens, UniProt P27695). Put plainly: Inhibition of human recombinant APE1 after 15 mins by fluorescence based HTS assay. Summed up: (§1)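 APE1 inhibition was measured in the fluorescence-based qHTS format at up to 57 µM. IC50 is the average of three separate experiments.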
T1 sequence (P27695 whole entry): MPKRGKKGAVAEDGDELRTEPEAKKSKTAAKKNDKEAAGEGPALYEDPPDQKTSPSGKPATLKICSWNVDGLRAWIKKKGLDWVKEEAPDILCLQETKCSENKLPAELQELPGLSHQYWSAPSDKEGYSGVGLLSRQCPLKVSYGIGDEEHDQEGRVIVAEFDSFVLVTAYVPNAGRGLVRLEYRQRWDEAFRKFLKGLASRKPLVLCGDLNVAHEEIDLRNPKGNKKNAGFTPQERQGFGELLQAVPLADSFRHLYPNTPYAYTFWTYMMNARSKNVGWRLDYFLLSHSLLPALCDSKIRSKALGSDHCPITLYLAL
Consider `Cc1nnc(Nc2sc3c(c2-c2nc4ccccc4s2)CCNC3)o1`, for which the pIC50 is 4.72.

In the case of `Cc1noc(Nc2sc3c(c2-c2nc4ccccc4s2)CCNC3)n1`, the negative logarithm of the IC50 (pIC50) is 4.74.

As to `CC(=O)Nc1sc2c(c1-c1cccc3ccccc13)CCNC2`, the pIC50 is less than 4.24.

Turning to `O=C(O)c1sc2c(c1-c1nc3ccccc3s1)CCNC2`, the pIC50 is less than 4.24.

`CC(=O)Nc1sc2cnccc2c1-c1nc2ccccc2s1`: the negative logarithm of the IC50 (pIC50) is less than 4.24.

Turning to `COC(=O)c1sc2c(c1-c1nc3ccccc3s1)CCNC2`, the negative-log IC50 (pIC50) is less than 4.24.

`Cc1nnc(-c2sc3c(c2-c2nc4ccccc4s2)CCNC3)o1`: the pIC50 is less than 4.24.

Regarding `Cc1noc(-c2sc3c(c2-c2nc4ccccc4s2)CCNC3)n1`, the pIC50 is less than 4.24.

For `COC(=O)Nc1sc2c(c1-c1nc3ccccc3s1)CCNC2`, the pIC50 is 4.95.

`CC(C)N1CCc2c(sc(NC(=O)C(F)F)c2-c2nc3ccccc3s2)C1`: the pIC50 was 5.28.

For the compound `C#CCCC(=O)Nc1sc2c(c1-c1nc3ccccc3s1)CCNC2`, the pIC50 is 4.92.

Regarding `c1ccc2sc(-c3csc4c3CCNC4)nc2c1`, the negative logarithm of the IC50 (pIC50) was 4.60.

Turning to `O=C(Nc1sc2c(c1-c1nc3ccccc3s1)CCNC2)C(F)(F)F`, the pIC50 is 4.75.

Regarding `CC(=O)Nc1sc2c(c1-c1cc3ccccc3[nH]1)CCNC2`, the pIC50 is less than 4.24.

As for `CC(C)N1CCc2c(sc(NC(=O)C3CCCCC3)c2-c2nc3ccccc3s2)C1`, the pIC50 is 5.08.

For the compound `CC(=O)Nc1sc2c(c1-c1csc3ccccc13)CCNC2`, the pIC50 is less than 4.24.

As for `O=C(CCc1ccccc1)Nc1sc2c(c1-c1nc3ccccc3s1)CCNC2`, the pIC50 is less than 4.24.

Take `CC(C)(C)C(=O)Nc1sc2c(c1-c1nc3ccccc3s1)CCNC2`: the negative-log IC50 (pIC50) is less than 4.24.

For the compound `CCCCC(=O)Nc1sc2c(c1-c1nc3ccccc3s1)CCN(C(C)C)C2`, the pIC50 was 5.04.

Turning to `O=C(Nc1sc2c(c1-c1nc3ccccc3s1)CCNC2)C1CC1`, the pIC50 is 5.22.

In the case of `CC(=O)Nc1sc2c(c1-c1nc3ccccc3s1)CCN(C(=O)OC(C)(C)C)C2`, the negative-log IC50 (pIC50) was less than 4.24.

A further assay concerns the target T1, DNA repair nuclease/redox regulator APEX1. The experiment in a line: Inhibition of human recombinant APE1 at 57 uM after 15 mins by fluorescence based HTS assay. Summed up:
as §1
Turning to `CC(=O)Nc1sc2c(c1-c1cccs1)CCNC2`, the inhibition was 34%.

For `CC(C)N1CCc2c(sc(N)c2-c2nc3ccccc3s2)C1`, the inhibition is 40%.

Take `CC(=O)Nc1sc2c(c1-c1nc3ccccc3s1)CCS(=O)(=O)C2`: the inhibition is 29%.

In the case of `CC(=O)Nc1sc2c(c1Br)CCNC2`, the inhibition came to 30%.

Turning to `CC(=O)Nc1sc2c(c1C#N)CCN(C(C)C)C2`, the inhibition was 31%.

As for `CC(C)N1CCc2c(sc(NC(=O)c3ccccc3)c2-c2nc3ccccc3s2)C1`, the inhibition came out at 57%.

With `CC(=O)Nc1sc2c(c1-c1cc3ccccc3o1)CCNC2`, the inhibition came out at 66%.

As for `CC(=O)Nc1sc2c(c1-c1ccccc1)CCNC2`, the inhibition worked out at 42%.

Consider `CC(=O)Nc1sc2c(c1-c1cc3ccccc3s1)CCNC2`, for which the inhibition was 23%.

For the compound `CC(=O)Nc1sc2c(c1-c1nc3ccccc3s1)CNCC2`, the inhibition is 31%.

On to `CC(=O)Nc1sc2c(c1-c1nc3ccccc3s1)CCSC2`, for which the inhibition is 56%.

For the compound `CC(=O)Nc1sc2c(c1-c1nc3ccccc3s1)CCN(Cc1ccccc1)C2`, the inhibition amounted to 41%.

As to `CC(=O)Nc1sc2c(c1-c1nccs1)CCNC2`, the inhibition was determined as 55%.

`CC(C)N1CCc2c(sc(NC(=O)Cc3ccccc3)c2-c2nc3ccccc3s2)C1`: the inhibition was found to be 53%.

In the case of `CC(=O)Nc1cc2c(s1)CNCC2`, the inhibition turned out to be 47%.

As for `O=C(O)c1cc2cccc([N+](=O)[O-])c2[nH]1`, the inhibition came out at 40%.

For the compound `CC(=O)Nc1sc2c(c1-c1nc3ccccc3s1)CCN(C(C)=O)C2`, the inhibition stood at 59%.

On to `CC(=O)Nc1sc2c(c1-c1nc3ccccc3s1)CCOC2`, for which the inhibition was found to be 41%.

Regarding `CC(=O)Nc1sc2c(c1-c1ncco1)CCNC2`, the inhibition worked out at 45%.

In the case of `C#CCCC(=O)Nc1sc2c(c1-c1nc3ccccc3s1)CCN(C(C)C)C2`, the inhibition is 57%.

For `CC(=O)Nc1sc2c(c1C(=O)O)CCNC2`, the inhibition turned out to be 29%.
